Variants at the floor of the assay were thinned out.

First the molecules themselves.
B1: tRNA (parent)
chain: GUUCCGUUGGCGUAAUGGUAACGCGUCUCCCUCCUAAGGAGAAGACUGCGGGUUCGAGUCCCGUACGGAACG

The data set covers variants of B1. Description: yeast fitness relative to wild type (ratio to wild type); higher = fitter; tRNA-Arg(CCU), competitive growth, 37 C, YPD. In short, it runs like this: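 For this measurement, the tRNA-Arg(CCU) gene was varied by chemical synthesis at a 3% per-site mutation rate across 69 sites, and each variant was placed at the native genomic locus in Saccharomyces cerevisiae. The pooled strains went through a 24-hour competition in YPD at 37°C in six parallel replicates, with amplicons from start and end populations read by 100-nucleotide paired-end sequencing. Darwinian fitness relative to wild type followed from the change in each genotype's frequency. Genotypes needed ≥ 100 starting reads, and estimates < 0.5 were set to 0.5.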
For C31U A36U A43C C55G, the yeast fitness is not above 0.5.

In the case of C31G C46U C49U G56C, the yeast fitness was not above 0.5.

Consider C31U G63A A69C, for which the yeast fitness was found to be 0.748.

Turning to C31U C34G A42C U47G A65C C66U, the yeast fitness is not above 0.5.

As to C31G C46G C61G A69U, the yeast fitness was not above 0.5.

For the variant C31G C62U, the yeast fitness amounted to 1.07.

For C31U G52C A57C, the yeast fitness is not above 0.5.

With C31U U47G G58C C62U, the yeast fitness was found to be 0.552.

Regarding C31U A37G U54A, the yeast fitness was not above 0.5.

Take C31U C34U: the yeast fitness stood at 0.748.

Regarding C31U C34G, the yeast fitness turned out to be 0.591.

On to C31U A45U G56C, for which the yeast fitness is not above 0.5.

As to C31G C46G, the yeast fitness was determined as 1.04.

In the case of U32A A36C C60G, the yeast fitness was not above 0.5.

Take U32A C33A A43U C62U: the yeast fitness is not above 0.5.

As for U32A C46A U53A, the yeast fitness was not above 0.5.

U32A C49A U53C C66G: the yeast fitness was not above 0.5.

Regarding C31U A40C A65C, the yeast fitness was found to be 0.817.

As to C31U A40G G63A A70U, the yeast fitness was not above 0.5.

Take C31U C33U A37G U59A U64G: the yeast fitness was 0.525.

With C31G G44C U53C A65U, the yeast fitness is not above 0.5.

Regarding U32A A37C C55G, the yeast fitness was 0.503.

Turning to C31G C46G C61G, the yeast fitness was not above 0.5.

On to C31G G51C G56A U64A, for which the yeast fitness was not above 0.5.

As to C31U A70G, the yeast fitness is 1.1.

For C31U U59A C60G, the yeast fitness came to 0.516.

For the variant U32A A42U C61G C62U, the yeast fitness is 0.661.

Consider U32A C66U, for which the yeast fitness was found to be 0.834.

Consider C31U A37C U64A, for which the yeast fitness is not above 0.5.

As for C31U A43G C66U, the yeast fitness amounted to 0.724.

Turning to C31U A36U, the yeast fitness worked out at 0.591.

On to C31U A36G, for which the yeast fitness turned out to be 0.857.

Consider C31U C49G C60A, for which the yeast fitness is not above 0.5.

Take C31U C46G C55U: the yeast fitness was 0.542.

U32A C60A: the yeast fitness is not above 0.5.

On to C31U C61A A69C, for which the yeast fitness came to 0.597.

As to C31U C61A A69U, the yeast fitness worked out at 0.633.

On to C31U C49G G52A C62U, for which the yeast fitness was not above 0.5.

With U32A A43G U53A G68A, the yeast fitness was not above 0.5.

For C31U G44A A45U U47C, the yeast fitness turned out to be 0.607.

As to C31U A36C A45C C61G, the yeast fitness is not above 0.5.

With U32A C61G G68C, the yeast fitness stood at 0.601.

On to C31U A43U G48A A57U G67C, for which the yeast fitness was not above 0.5.

Take C31G U32G C55A C62G A65U: the yeast fitness is 0.688.

With C31U U35C A40G, the yeast fitness is not above 0.5.

For the variant C31U C66U, the yeast fitness came to 1.03.

C31G G44A: the yeast fitness was found to be 1.07.

For the variant C31U A37G A45C C62G, the yeast fitness was determined as 0.593.

Regarding C31U A37G C62G, the yeast fitness is 0.517.

For C31U A57G, the yeast fitness was 1.06.

For C31U A57U, the yeast fitness came out at 0.619.

U32A A42C A57G A70C: the yeast fitness is not above 0.5.

For C31U G48A A65G, the yeast fitness was 0.917.

For the variant C31G U32G C33U A70G, the yeast fitness is not above 0.5.

On to C31G G67C, for which the yeast fitness was 0.888.

For the variant C31G G67A, the yeast fitness is 0.859.

Turning to U32A C55A, the yeast fitness came to 0.572.

Consider C31G G44C C46U, for which the yeast fitness came to 1.

As for C31G U59G, the yeast fitness is 0.734.

C31G U59C: the yeast fitness was 0.871.

For the variant C31G G50C, the yeast fitness was found to be 0.738.

With C31G G50A, the yeast fitness was 0.837.

On to C31G C61A, for which the yeast fitness was 0.65.

Regarding C31G C55U U59A, the yeast fitness is 0.559.

For C31G C34U C46U G56A C62U, the yeast fitness is not above 0.5.

C31U C33G C49A G51A: the yeast fitness came to 0.563.

Regarding C31G G51A U59A, the yeast fitness is not above 0.5.

In the case of C31U G58A A65G, the yeast fitness turned out to be 0.73.

On to C31U G48A C61G C62A, for which the yeast fitness worked out at 0.602.

On to C31U G38C G51A G56A, for which the yeast fitness came to 0.543.

With C31U C46A A69C, the yeast fitness was determined as 0.757.

As to U32A C46A G58A, the yeast fitness was not above 0.5.

For C31U A65U, the yeast fitness amounted to 0.955.

Regarding C31U C33A G50A A65G, the yeast fitness is not above 0.5.

Consider C31U U53C C62G, for which the yeast fitness turned out to be 0.625.

As for C31U C33A C62U, the yeast fitness was not above 0.5.

Regarding C31G C60G C62A, the yeast fitness amounted to 0.624.

Turning to C31U C55G, the yeast fitness is 0.629.

Turning to C31U C55U, the yeast fitness worked out at 0.72.

For C31U C34A A36G G38C G51A, the yeast fitness is not above 0.5.

As for C31G C34U C46U G56A, the yeast fitness was not above 0.5.

Consider C31G C55G U64C, for which the yeast fitness is not above 0.5.

C31U C62U: the yeast fitness worked out at 0.907.

As to C31U C62A, the yeast fitness was determined as 0.776.

For the variant C31U C62G, the yeast fitness stood at 0.949.

Consider C31U G44A A45U A57G, for which the yeast fitness came to 0.537.

Regarding C31U A40G A42C G44A A45U, the yeast fitness is not above 0.5.

For C31U C46G G50U C61U, the yeast fitness was not above 0.5.

On to C31U U32G C33G, for which the yeast fitness was determined as 0.591.

C31U A37U C46A C49A C55A C66G: the yeast fitness was 0.663.

Regarding C31G C62U A65G, the yeast fitness was determined as 0.71.

Take C31G G52C: the yeast fitness was found to be 0.531.

As for C31G G52A, the yeast fitness was found to be 0.755.

Regarding U32A C61G A70U, the yeast fitness is not above 0.5.

As to C31U A36U A69C, the yeast fitness was found to be 0.591.

Turning to C31G U54C, the yeast fitness amounted to 0.798.

Take C31U A43G U53C: the yeast fitness amounted to 0.513.

Consider C31G C34U A42U, for which the yeast fitness amounted to 0.612.

With C31G C34U A42U A70C, the yeast fitness is not above 0.5.

Regarding U32A C49A, the yeast fitness was determined as 0.582.

Consider U32A C49U, for which the yeast fitness came to 0.78.

Take U32A A36G G39C C62U: the yeast fitness is not above 0.5.

Take C31G U64A A69C: the yeast fitness is not above 0.5.

For the variant C31U C34A A45U C61U, the yeast fitness is not above 0.5.

For C31G C49U G50C A69U, the yeast fitness is not above 0.5.

Consider C31G G56A U59C A65C A70G, for which the yeast fitness was not above 0.5.

With C31U C46A G58C, the yeast fitness was 0.645.

On to C31U A45G, for which the yeast fitness came to 0.932.

Take C31U G44C: the yeast fitness stood at 0.826.

As to C31G G41C, the yeast fitness turned out to be 0.696.

As to C31U A42U, the yeast fitness amounted to 0.957.

On to C31U U35A A37G A40C U47C U64G, for which the yeast fitness turned out to be 0.512.

As for C31U A40G C46G A65G, the yeast fitness was not above 0.5.

Consider C31G C34U G67U, for which the yeast fitness was not above 0.5.

On to U32A C62A, for which the yeast fitness stood at 0.549.

In the case of U32A C62U, the yeast fitness was 0.645.

As for C31G G48A U59C, the yeast fitness amounted to 0.793.

Turning to C31U C49G A69C, the yeast fitness stood at 0.636.

Take U32A C46A A57G: the yeast fitness was found to be 0.614.

As to C31U A43U G48A U53A, the yeast fitness was 0.587.

As for U32A C34G, the yeast fitness was not above 0.5.

As for C31G G48A, the yeast fitness turned out to be 0.925.

As for C31G C34U A40C G63C, the yeast fitness was not above 0.5.

On to C31U U32A U35C A65G, for which the yeast fitness was not above 0.5.

C31G C33U A42C C66G: the yeast fitness was not above 0.5.

Regarding C31U U35C, the yeast fitness stood at 0.851.

C31G C34G: the yeast fitness turned out to be 0.629.

For the variant C31U G58A C66U, the yeast fitness was 0.73.

C31U C49U: the yeast fitness is 1.04.

In the case of C31G U35A, the yeast fitness came to 0.659.

For the variant C31G G44C A65G A69C, the yeast fitness was not above 0.5.

For U32A C46A A65G C66A G68C, the yeast fitness is not above 0.5.

On to C31U A43U G48A U53A C62U, for which the yeast fitness is not above 0.5.

For C31U G39A A57C, the yeast fitness was not above 0.5.

Regarding C31U G52C, the yeast fitness is 0.661.

In the case of C31U C49U C60A G63C, the yeast fitness was not above 0.5.

Turning to C31G U35A A65U, the yeast fitness was determined as 0.622.

C31U G44A C46U: the yeast fitness is 0.629.

Turning to C31U A37C A43U G50C A57G, the yeast fitness is 0.586.

As to C31G G41C G50C C60U A69C, the yeast fitness is not above 0.5.

For the variant C31G G38A G63U, the yeast fitness was not above 0.5.

Regarding C31U C33U A42C C49U, the yeast fitness is not above 0.5.

Consider C31G G38C, for which the yeast fitness stood at 0.826.

Consider C31G G38A, for which the yeast fitness turned out to be 0.802.

As for C31U C34A C61G, the yeast fitness is not above 0.5.

C31U A36U A45C C62U: the yeast fitness was not above 0.5.

Consider C31G C46A G63C A65U, for which the yeast fitness is 0.509.

As for C31G C34U A40C A69C, the yeast fitness is not above 0.5.

Regarding C31G G52A U59A, the yeast fitness is not above 0.5.

Turning to C31U A45U A69U, the yeast fitness stood at 1.

As to C31U U47C, the yeast fitness is 0.934.

Consider C31U C60G G67A, for which the yeast fitness was not above 0.5.

Take U32A A36G: the yeast fitness was determined as 0.814.

C31U C60A: the yeast fitness was determined as 0.563.

As to C31U C60G, the yeast fitness worked out at 0.696.

Regarding C31U A36G A45U, the yeast fitness was determined as 0.593.

Regarding C31G U32A G56C, the yeast fitness was 0.6.

Regarding U32A A43G U53A, the yeast fitness is not above 0.5.

Take C31U A36U A45C C46G G48C: the yeast fitness came out at 0.53.

In the case of C31G G38C A43U C62G, the yeast fitness was not above 0.5.

As for C31U A40G U54C A70U, the yeast fitness stood at 0.527.

Consider C31G C33G G39C, for which the yeast fitness was 0.508.

In the case of C31G C34U C55U G58A C61U, the yeast fitness was found to be 0.586.

Consider C31U A42U A70U, for which the yeast fitness is 1.14.

With C31U A37U C60G, the yeast fitness is not above 0.5.

Consider C31U A40U U59C A70U, for which the yeast fitness was not above 0.5.

For the variant C31G G67U A69C, the yeast fitness was 0.526.

Values taken from the RNAGym collection of RNA variant scans (doi:10.1126/science.aae0568).
